According to PMC9540497 (Clinical Pharmacology and Therapeutics, 2022):
Read-outs that look alike come from different tables or passages of the source.

Legend:
[1] = type: in vivo, human; conditions: for AUC(0-inf) / Cmax / Tmax / half-life: female, human, plasma, oral; for AUC(0-inf): AUC0–inf; for AUC(0-inf) / Cmax: mean (CV%); for Tmax: median (minimum, maximum); for half-life: t 1/2, mean (CV%)
In short: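 Healthy women received a single oral contraceptive dose (0.03 mg EE, 3 mg DRSP) fed on days 1, 8 and 18, with test compound 600 mg once daily on days 8–23. Blood was drawn predose and at 0.5–120 h postdose. EE and DRSP were measured by validated UHPLC-MS/MS (LLOQ 2.5 pg/mL and 0.5 ng/mL). LS geometric mean ratios (90% CI) of ln Cmax and AUC0–inf came from a mixed model (day fixed, subject random).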

CYP3A4 [2] = target: T1, CYP3A4 (Homo sapiens, UniProt P08684); conditions: cited from earlier work
SULT1E1 [3] = target: T2, SULT1E1 (Homo sapiens, UniProt P49888); assay: SULT1E1 in vitro inhibition test; type: biochemical
T2 sequence (P49888 1-294): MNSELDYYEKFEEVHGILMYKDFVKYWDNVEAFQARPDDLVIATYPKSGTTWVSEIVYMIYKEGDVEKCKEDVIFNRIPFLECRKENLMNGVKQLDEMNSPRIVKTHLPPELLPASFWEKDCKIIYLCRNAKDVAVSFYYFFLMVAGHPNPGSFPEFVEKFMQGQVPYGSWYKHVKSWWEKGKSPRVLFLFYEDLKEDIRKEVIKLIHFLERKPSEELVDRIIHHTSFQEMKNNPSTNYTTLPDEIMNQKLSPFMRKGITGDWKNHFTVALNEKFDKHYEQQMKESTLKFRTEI
In short: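 Recombinant human SULT1E1 expressed in E. coli was incubated with EE 5 nM as substrate. Test compound was tested at 0.8, 2, 8, 20, 80 and 200 µM, with quercetin 0.5 µM as positive control and a DMSO solvent control. Metabolite formation was read by UHPLC-MS/MS peak area, and activity was expressed relative to solvent control (n = 3). IC50 came from a sigmoidal fit; tentative Ki came from Cheng–Prusoff assuming competitive inhibition and substrate concentration equal to Km.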

SULT1E1 [4] = target: T2, SULT1E1; type: in vivo; conditions: 600 mg q.d.; day 18 vs day 1; three subjects
In short: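 Plasma from three subjects, sampled on day 1 (oral contraceptive alone) and day 18 (with test compound 600 mg q.d.), was split into duplicate aliquots. One aliquot was hydrolysed with purified arylsulfatase and the other with genetically modified β-glucuronidase, in 1 M Tris-HCl pH 8.0 buffer (stock), at 50°C for 1 h. Total EE was measured by LC-MS/MS. EE AUClast with and without hydrolysis was computed by linear-up/log-down trapezoids.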

Safety and tolerability = type: in vivo, human; conditions: 600 mg q.d. with oral contraceptive, healthy women
In short: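 Throughout the study in healthy women, TEAEs, serious TEAEs and TEAEs leading to discontinuation were monitored, covering oral contraceptive alone and co-administration with test compound 600 mg q.d. Intensity (mild/moderate) and investigator-judged relatedness were recorded. Clinical laboratory parameters, vital signs and ECG were also assessed.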

UGT1A1 = target: T3, UGT1A1 (Homo sapiens, UniProt P22309); type: in vivo; conditions: 600 mg q.d.; day 18 vs day 1; three subjects
T3 sequence (P22309 26-533): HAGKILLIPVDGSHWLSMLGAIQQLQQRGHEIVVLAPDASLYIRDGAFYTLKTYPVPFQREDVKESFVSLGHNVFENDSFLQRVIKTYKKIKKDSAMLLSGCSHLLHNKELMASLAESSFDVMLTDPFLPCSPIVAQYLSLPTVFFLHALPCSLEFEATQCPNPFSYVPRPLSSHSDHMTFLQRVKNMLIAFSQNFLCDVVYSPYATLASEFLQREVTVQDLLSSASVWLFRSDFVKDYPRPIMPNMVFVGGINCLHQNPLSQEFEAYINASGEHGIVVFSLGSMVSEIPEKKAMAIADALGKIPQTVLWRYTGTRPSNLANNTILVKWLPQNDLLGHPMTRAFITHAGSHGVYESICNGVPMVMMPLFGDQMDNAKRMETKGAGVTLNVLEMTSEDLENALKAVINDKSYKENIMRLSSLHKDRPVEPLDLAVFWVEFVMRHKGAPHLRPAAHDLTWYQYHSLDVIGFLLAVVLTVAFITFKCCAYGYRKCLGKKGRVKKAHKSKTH

CYP3A4 [5] = target: T1, CYP3A4; conditions: in vitro studies; cited from earlier work
CYP3A4 [6] = target: T1, CYP3A4; assay: In vitro CYP3A4 inhibition and induction by ziritaxestat and predictions from it; type: in vitro ADME; conditions: data on file
[7] = OC + ziritaxestat 600 mg q.d. (day 8, SD), n = 14
[8] = OC + ziritaxestat 600 mg q.d. (day 18, MD), n = 13
[9] = day 18 test vs. day 1 reference, ziritaxestat 600 mg q.d.

T1 sequence (P08684 whole entry): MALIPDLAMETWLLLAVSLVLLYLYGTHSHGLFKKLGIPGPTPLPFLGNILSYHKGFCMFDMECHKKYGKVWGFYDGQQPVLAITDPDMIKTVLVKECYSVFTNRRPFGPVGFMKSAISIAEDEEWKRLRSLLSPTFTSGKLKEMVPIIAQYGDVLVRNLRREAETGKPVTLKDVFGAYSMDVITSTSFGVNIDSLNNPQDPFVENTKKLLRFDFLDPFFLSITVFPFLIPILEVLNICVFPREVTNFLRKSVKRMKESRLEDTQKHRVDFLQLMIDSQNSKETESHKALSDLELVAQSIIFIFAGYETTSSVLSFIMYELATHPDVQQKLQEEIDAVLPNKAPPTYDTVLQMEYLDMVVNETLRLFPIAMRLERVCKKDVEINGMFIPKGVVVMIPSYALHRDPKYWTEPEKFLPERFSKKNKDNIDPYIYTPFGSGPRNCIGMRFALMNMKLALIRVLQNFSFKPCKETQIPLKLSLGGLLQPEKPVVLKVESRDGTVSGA

Work on `C[C@]12CCC(=O)C=C1[C@@H]1C[C@@H]1[C@H]1[C@@H]3[C@@H]4C[C@@H]4[C@@]4(CCC(=O)O4)[C@@]3(C)CC[C@@H]12` [Drospirenone, drospirenone] yielded an AUC(0-inf) [1, 7] of 686 ng·h/mL, an AUC(0-inf) [1, 8] of 708 ng·h/mL and an AUC(0-inf) ([1]; OC alone (day 1), n = 15) of 574 ng·h/mL. The Cmax [1, 7] was 21.4 ng/mL, the Cmax [1, 8] was 22.6 ng/mL and the Cmax ([1]; OC alone (day 1), n = 15) was 20.7 ng/mL. The Tmax [1, 7] was 2.5 h, the Tmax [1, 8] was 4 h and the half-life [1, 7] was 44.7 h. It also gave a half-life [1, 8] of 43.4 h and a half-life ([1]; OC alone (day 1), n = 15) of 39 h.
In the case of `C#C[C@]1(O)CC[C@H]2[C@@H]3CCc4cc(O)ccc4[C@H]3CC[C@@]21C` [Ethinyl estradiol, ethinyl estradiol], the “increase of AUC0–inf on co-administration with ziritaxestat” value [1, 9] is reported as 2.4 fold, the “increase of Cmax on co-administration with ziritaxestat” value [1, 9] is reported as 2.8 fold and the AUC(0-inf) [1, 7] is reported as 2.02 ng·h/mL. The AUC(0-inf) [1, 8] was 2.18 ng·h/mL, the AUC(0-inf) ([1]; OC alone (day 1), n = 15, fed) was 0.967 ng·h/mL and the Cmax [1, 7] was 0.122 ng/mL. The Cmax ([1]; OC alone (day 1), n = 15) was 0.047 ng/mL, the half-life [1, 7] was 30.1 h and the half-life ([1]; OC alone (day 1), n = 15) was 22 h.
In the case of `CC(C)(C)NC(=O)N[C@H](C(=O)N1C[C@H]2[C@@H]([C@H]1C(=O)NC(CC1CCC1)C(=O)C(N)=O)C2(C)C)C(C)(C)C` (some centres unmarked) [boceprevir], the “increase in DRSP exposure on co-administration” value (CYP3A4 [2]; strong CYP3A4 inhibition) is given as 100%.
With `O=c1c(O)c(-c2ccc(O)c(O)c2)oc2cc(O)cc(O)c12` [quercetin, Quercetin] the inhibition at 0.5 µM (SULT1E1 [3]; read-out: inhibition of SULT1E1) was 66%.
For `C[C@@H](c1ncncc1F)[C@](O)(Cn1cncn1)c1ccc(F)cc1F` [voriconazole], the “increase of the systemic exposure of EE on co-administration” value (CYP3A4 [2]; strong CYP3A4 inhibitor co-administered) is listed as 60%.
For `CCc1nc2c(C)cc(N3CCN(CC(=O)N4CC(O)C4)CC3)cn2c1N(C)c1nc(-c2ccc(F)cc2)c(C#N)s1` [ziritaxestat], the “effect on EE sulfation in vivo (in words)” value (SULT1E1 [4]) was “potent inhibitor of sulfation”, the IC50 (SULT1E1 [3]) was under 800 nM and the “tolerability (in words)” value (Safety and tolerability) was “generally well tolerated”. The “effect on EE glucuronidation in vivo (in words)” value (UGT1A1) was “potential weak inhibitory effect”, the “CYP3A4 induction and inhibition in vitro (in words)” value (CYP3A4 [5]) was “weak inducer and inhibitor” and the “mode of CYP3A4 inhibition” value (CYP3A4 [6]) was “competitive and reversible”.
